# Compound activity from PubChem BioAssay.
# Rev-erbA mod – Rev-erb alpha (human) modulation. P20393. Rev-erbα–FITC-DNA binding, fluorescence polarization, 90 min. activity, % at 10 µM. hit rate 0.79% among 370,000;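 active means activity above about 14%, limit read from the data; passing the limit was not always enough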;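 further: 0% = DMSO wells with 35 nM protein and 100% = DMSO wells with 750 nM protein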
# Target sequence (P20393 whole entry, looked up): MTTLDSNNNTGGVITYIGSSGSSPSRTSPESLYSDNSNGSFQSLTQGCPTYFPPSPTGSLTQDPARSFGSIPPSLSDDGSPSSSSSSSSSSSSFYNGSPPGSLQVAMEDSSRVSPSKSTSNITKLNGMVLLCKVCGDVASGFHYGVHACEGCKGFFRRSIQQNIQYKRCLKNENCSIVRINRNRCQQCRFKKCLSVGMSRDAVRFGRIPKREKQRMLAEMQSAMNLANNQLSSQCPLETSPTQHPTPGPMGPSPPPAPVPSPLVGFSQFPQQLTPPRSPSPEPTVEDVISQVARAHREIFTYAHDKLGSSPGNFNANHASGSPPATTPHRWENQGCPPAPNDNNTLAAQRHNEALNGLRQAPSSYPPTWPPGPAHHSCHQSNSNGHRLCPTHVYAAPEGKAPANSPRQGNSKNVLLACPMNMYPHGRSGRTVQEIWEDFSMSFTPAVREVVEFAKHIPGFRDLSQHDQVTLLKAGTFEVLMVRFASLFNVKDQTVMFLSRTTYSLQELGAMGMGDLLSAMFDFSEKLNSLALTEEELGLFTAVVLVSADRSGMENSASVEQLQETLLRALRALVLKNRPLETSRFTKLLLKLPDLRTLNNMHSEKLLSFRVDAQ
# MIN6 prolif – MIN6 beta-cell proliferation induction; hit rate 0.29% among 330,000; proliferation, % at 10 µM; AID 2380; MIN6 cells proliferation, ATPlite luminescence, 48 h; cells starved in 0.2% serum; 100% = growth in 10% serum;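 active means compounds whose signal lies at least 3.5 SD above the mean of all wells on their plate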;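 further: 0% = DMSO-treated cells in low-serum medium and 100% = 10% serum control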
# PG9 Ab binder – binds the HIV-1 gp120 antibody PG9. inhibition, % at 6.7 µM. hit rate 0.43% among 360,000. TR-FRET gp120-PG9 antibody binding; in the data active means inhibition above about 8.5%
# H9c2 TAG inh – triacylglycerol accumulation inhibition; H9c2 cells, Nile Red lipid (TAG) fluorescence; cells loaded with 200 µM oleic acid; inhibition, % at 12.5 µM; hit rate 0.66% among 230,000; AID 651582;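 active means pattern-corrected inhibition of lipid staining of at least 50% with the nuclear-stain viability signal not falling by more than 50%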;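 further: 0% = DMSO wells and 100% = triacsin C control wells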
# T cruzi repl – T. cruzi replication inhibition; T. cruzi beta-gal in NIH3T3, luminescence, 90 h; inhibition, % (no concentration beside the values); hit rate 1.4% among 300,000; AID 1885;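 active means mean inhibition across valid replicates above about 55%, limit read from the data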;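 further: signal also drops with host cell toxicity which is not excluded here; 0% = plate median of DMSO wells and 100% = zero luminescence signal; higher percent means less beta-gal luminescence so fewer parasites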
#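 assay system = mouse NIH/3T3 fibroblasts infected with β-gal-expressing T. cruzi Tulahuen C4 | input = 5,000 NIH/3T3 host cells per well | buffer or medium = DMEM plus 2% FBS | timing = 3 h host attachment, then at least 90 h co-culture | measured by = GalScreen luminescence, 60 min | evaluation = luminescence reflecting intracellular parasite burden, expressed as percent inhibition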
# iPSC survival up – hiPSC single-cell survival enhancement | ATPlite luminescence; 100% = ROCK inhibitor wells, 0% = DMSO | survival enhancement, % at 20 µM | hit rate 0.044% among 360,000 | AID 602274; in the data active means survival enhancement above about 18%;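 further: cells exposed to compounds for 16 hours before the ATP read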
# PG9 binder conf – PG9 antibody binding, confirmed; shares compounds with PG9 Ab binder; TR-FRET PG9 antibody binding, biochemical; inhibition, % at 6.7 µM; hit rate 90% among 1,500; in the data active means inhibition above about 9%
# PGV04 counter – PGV04 control antibody binding, counter-screen. shares compounds with PG9 Ab binder. TR-FRET PGV04 antibody-gp120 binding, biochemical. inhibition, % at 6.7 µM. hit rate 95% among 1,500. AID 651604; in the data active means inhibition above about 9.5%
# H9c2 TAG conf – triacylglycerol accumulation inhibition, confirmation | shares compounds with H9c2 TAG inh | H9c2 lipid accumulation, Nile Red fluorescence; cells loaded with 200 µM oleic acid | inhibition, % at 12.5 µM | hit rate 71% among 990;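 active means mean inhibition across replicates of 40% or more; inactive means mean inhibition below 40%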;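 further: plate controls were DMSO only wells for no effect and Triacsin C treated wells for full effect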
# NR1D1 mod conf – Rev-erb alpha (human) modulation, hit confirmation. Rev-erb alpha FITC-DNA binding, fluorescence polarization, 90 min. shares compounds with Rev-erbA mod. hit rate 61% among 3,000. activation, % at 25 µM. AID 1259319;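 active means activation at or above a set limit, or at least 3 SD above the negative control mean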;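 further: 0% = 35 nM protein with DMSO and 100% = 750 nM protein high control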
# RORg counter – RORgamma DNA-binding activity, dose-response counter-screen. shares compounds with Rev-erbA mod. AID 1259320. IC50, µM. hit rate 8% among 910. purified RORgamma protein-FITC-DNA binding, fluorescence polarization;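 active means Compounds whose fitted half-maximal concentration for disrupting protein-DNA binding is below 10 micromolar; the record names Rev-erb in its text, so the target is in doubt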
# The depositor's hits bear a star; i = inactive; x = no result shown. The list is not random: actives were taken first. Their share in the collection is about 2.9%.
SMILES,Rev-erbA mod,MIN6 prolif,PG9 Ab binder,H9c2 TAG inh,T cruzi repl,iPSC survival up,PG9 binder conf,PGV04 counter,H9c2 TAG conf,NR1D1 mod conf,others
CCOc1ccc(S(=O)(=O)Nc2nc3ccccc3nc2-n2ccc(=NC(=O)c3ccccc3C)cc2)cc1,39*,-4,40*,-7,-17,0,32*,65*,x,59*,RORg counter=>40
CC(=O)N1c2ccc(S(=O)(=O)NCCC(=O)Nc3ccc(C)c(F)c3)cc2CC1C (stereo unspecified),3,-4,-2,x,2,0,x,x,x,x,
c1ccc(-c2nc(SCc3nc4ccccc4[nH]3)c3oc4ccccc4c3n2)cc1,46*,-3,-2,74*,x,1,x,x,88*,45*,RORg counter=>40
CSc1nc2ncc3c(n2n1)CC1c2ccccc2CCN1C3=O (stereo unspecified),-3,2,2,11,10,0,x,x,x,x,
Cc1cccc2cc(C#N)c(SCC(=O)N3CC(=O)Nc4ccccc43)nc12,90*,-4,30*,44,26,3,46*,75*,x,67*,RORg counter=>40
COc1ccc(N2CC(C(=O)Nc3nc(-c4ccccc4)c(C(C)=O)s3)CC2=O)c(OC)c1 (stereo unspecified),-4,1,2,5,-10,0,x,x,x,x,
CCOC(=O)c1nn(-c2ccc(C)cc2)c(=O)cc1OCC(=O)Nc1cccc(OC)c1,-10,-3,2,14,-2,0,x,x,x,x,
CCC(=O)NC(c1cc(Cl)c2ccccc2c1O)C1CC1 (stereo unspecified),2,-3,1,-17,x,-1,x,x,x,x,
CCCCOc1ccc(C2/C(=C(\O)c3ccc4c(c3)OCCO4)C(=O)C(=O)N2CCCN2CCOCC2)cc1 (stereo unspecified),7,-1,1,11,-17,1,x,x,x,x,
O=C(Nc1cc(C(=O)N2CCCC2)ccc1N1CCCC1)C1CC1,6,-3,1,x,0,2,x,x,x,x,
Cc1ccc(NC(=O)c2sc(Cl)nc2-c2ccccc2)cc1C,53*,-4,3,2,16,-2,x,x,x,38*,RORg counter=>40
O=C(C[C@H]1C[C@H](C(=O)N2CCCCC2)[C@@]2(CCc3ccccc3)c3[nH]c4ccc(Cl)cc4c3CCN2C1=O)NCc1cccc(C(F)(F)F)c1,0,x,0,102*,x,-2,x,x,100*,x,
Cc1cc(NC(=O)CSc2nc3c(C)cccc3cc2C#N)no1,83*,0,27*,x,14,0,43*,72*,x,53*,RORg counter=>40
CC(C)(C)NC(=O)C[C@H]1C[C@H](C(=O)N2CCCCC2)[C@@]2(CCc3ccccc3)c3[nH]c4ccc(Cl)cc4c3CCN2C1=O,5,x,-2,62*,x,2,x,x,45*,x,
CN1C(=O)C2(NC(=O)c3ccccc3N2C)c2ccccc21 (stereo unspecified),0,-2,-2,-10,-6,0,x,x,x,x,
CCOc1cc2[nH]c(=O)n(CCCCC(=O)N3CCCCCC3)c(=O)c2cc1OCC,-1,-3,2,63*,9,-1,x,x,35,x,
O=C(CCNC(=O)c1ccccc1Cl)Nc1nc(-c2ccc(F)cc2)cs1,-1,-1,-1,x,-10,-1,x,x,x,x,
Cc1ccc(-c2nnc(NCc3nc4ccccc4[nH]3)c3ccccc23)cc1S(=O)(=O)N(C)C,76*,0,11*,x,13,3,21*,34*,x,53*,RORg counter=>40
CC[n+]1c(/C=C/c2ccc(N(C)C)cc2)ccc2ccccc21,-8,x,-50,x,49,-4,x,x,x,x,
COc1cccc(NC(=O)C2CCCN(S(=O)(=O)c3cccc4cccnc34)C2)c1 (stereo unspecified),3,1,0,10,2,-1,x,x,x,x,
Cc1ccc(-n2c(SCC(=O)NCc3ccco3)nc3sc4c(c3c2=O)CC(C)(C)SC4)cc1,71*,-1,16*,14,14,0,20*,32*,x,64*,RORg counter=5.6*
CC(=O)Nc1ccc(C(=O)Nc2nnc(CCc3ccccc3)s2)cc1,13,-1,25*,2,0,1,15*,24*,x,x,
CCOC(=O)[C@H]1[C@H]2COc3ccc(Cl)cc3[C@@H]2N2C(=O)c3cc(Cl)ccc3NC(=O)[C@@]12C,-2,-8,-1,50*,x,-2,x,x,53*,x,
Cc1cccc(N2CCN(C(=O)CCCn3c(=S)[nH]c4cc5c(cc4c3=O)OCO5)CC2)c1C,24*,-5,5,54*,57*,-1,x,x,38,20*,
C/C(=N\NC(=O)c1ccc(-c2ccccc2)cc1)c1ccco1,-3,-3,2,x,-5,4,x,x,x,x,
SMILES,Rev-erbA mod,MIN6 prolif,PG9 Ab binder,H9c2 TAG inh,T cruzi repl,iPSC survival up,PG9 binder conf,PGV04 counter,H9c2 TAG conf,NR1D1 mod conf,others
O=C(Nc1nnc(-c2cccs2)s1)C1CC1,8,0,1,-5,2,0,x,x,x,x,
O=C1COc2ccc(C(=O)CSc3nc4ccccc4c(=O)n3-c3ccc(Cl)c(Cl)c3)cc2N1,26*,-6,0,61*,-14,-2,x,x,66*,7,
CCc1cc2cc(C(=O)Nc3ccc(F)cc3)sc2s1,78*,-3,46*,1,-7,-1,53*,60*,x,63*,RORg counter=>40
N#Cc1nc(-c2ccc(OCc3ccccc3)cc2)oc1N1CCC(C(N)=O)CC1,41*,-1,9.5*,0,-13,4,9.1*,16*,x,8,
Cc1ccc2nc(SCC(=O)Nc3cc(C)on3)c(C)cc2c1,40*,3,18*,x,15,1,26*,44*,x,21*,
CCC(C)(C)NCC(=O)Nc1ccc(OC(F)(F)F)cc1,-2,0,0,-15,6,-1,x,x,x,x,
COc1ccc2cc(OCC(=O)NNC(=O)Nc3ccc(F)cc3)ccc2c1,42*,-3,23*,-3,-2,0,34*,45*,x,35*,RORg counter=3.1*
COc1cc(NC(=O)c2cc3ccccc3o2)c(OC)cc1Br,20,3,1,x,5,3,x,x,x,x,
CCOC(=O)Nc1nc(C)c(C(=O)c2ccc(Cl)cc2)s1,4,-3,10*,20,-12,2,17*,33*,x,x,
CC(C)n1c(/C=C/[C@@H](O)C[C@@H](O)CC(=O)O)c(-c2ccc(F)cc2)c2ccccc21,4,-6,-1,-5,-11,-1,x,x,x,x,
Cc1ccccc1N(C(=O)c1snc(C(N)=O)c1N)C(C(=O)NCc1ccccc1)c1ccc(O)cc1 (stereo unspecified),19*,2,30*,x,6,0,31*,45*,x,-6,
N#Cc1cn(-c2ccccc2)nc1-c1ccc2c(c1)OCCO2,21,-1,24*,59*,-20,4,20*,28*,11,x,
